Source: ChEMBL document CHEMBL1124186, “Synthesis and evaluation of tylosin-related macrolides modified at the aldehyde function: a new series of orally effective antibiotics” (1988)
In brackets after ≈: the same amount, converted by molar mass.

Tests used:
Bacteroides fragilis [1] = assay: In vitro antimicrobial activity against anaerobic bacteria bacteroides fragilis 111; format: functional
Bacteroides fragilis [2] = assay: In vitro antimicrobial activity against anaerobic bacteria bacteroides fragilis 1877; format: functional
Bacteroides fragilis [3] = assay: In vitro antimicrobial activity against anaerobic bacteria bacteroides fragilis 1936B,; format: functional
Eikenella corrodens = assay: In vitro antimicrobial activity against anaerobic bacteria bacteroides corrodens 1874; format: functional
Phocaeicola vulgatus = assay: In vitro antimicrobial activity against anaerobic bacteria bacteroides vulgatus 1211; format: functional
[4] = test system: Prevotella melaninogenica; assay: In vitro antimicrobial activity against anaerobic bacteria bacteroides melaninogenicus 1856,; format: functional
[5] = test system: Bacteroides thetaiotaomicron; assay: In vitro antimicrobial activity against anaerobic bacteria bacteroides thetaiotaomicron 1438; format: functional
Clostridioides difficile = assay: In vitro antimicrobial activity against anaerobic bacteria Clostridium difficile 2994; format: functional
Clostridium perfringens = assay: In vitro antimicrobial activity against anaerobic bacteria clostridium perfringens 81,; format: functional
Clostridium septicum = assay: In vitro antimicrobial activity against anaerobic bacteria clostridium septicum 1128; format: functional
Chlamydia trachomatis = assay: In vitro antimicrobial activity against chlamydia trachomatis.; format: functional
Fusobacterium = assay: In vitro antimicrobial activity against anaerobic bacteria fusobacterium symbiosum 1470; format: functional
Haemophilus influenzae [6] = assay: In vitro antimicrobial activity against aerobic bacteria Haemophilus influenzae 76; format: functional
Haemophilus influenzae [7] = assay: In vitro antimicrobial activity against aerobic bacteria Haemophilus influenzae MX366,; format: functional
Haemophilus influenzae [8] = assay: In vitro antimicrobial activity against Haemophilus influenzae.; format: functional
[9] = test system: Haemophilus parainfluenzae; assay: In vitro antimicrobial activity against aerobic bacteria Haemophilus parainfluenzae 9796; format: functional
[10] = In vitro antimicrobial activity against anaerobic bacteria peptostreptococcus intermedius 1264; format: functional
[11] = test system: Peptoniphilus asaccharolyticus; assay: In vitro antimicrobial activity against anaerobic bacteria peptococcus asaccharolyticus 1302; format: functional
Anaerococcus prevotii = assay: In vitro antimicrobial activity against anaerobic bacteria peptococcus prevoti 1281; format: functional
Cutibacterium acnes = assay: In vitro antimicrobial activity against anaerobic bacteria propionibacterium acnes 79; format: functional
Streptococcus [12] = assay: In vitro antimicrobial activity against aerobic bacteria Streptococcus B 8; format: functional
Streptococcus [13] = assay: In vitro antimicrobial activity against aerobic bacteria Streptococcus C 24; format: functional
Streptococcus [14] = assay: In vitro antimicrobial activity against aerobic bacteria Streptococcus D 8043; format: functional
Streptococcus [15] = assay: In vitro antimicrobial activity against aerobic bacteria Streptococcus D 9960; format: functional
Streptococcus [16] = assay: In vitro antimicrobial activity against aerobic bacteria Streptococcus G Kruder; format: functional; conditions: Streptococcus; read-out: MIC
[17] = test system: Staphylococcus epidermidis; assay: In vitro antimicrobial activity against aerobic bacteria Streptococcus epi 270; format: functional
Staphylococcus aureus [18] = assay: In vitro antimicrobial activity against Staphylococcus aureus X1; format: functional
Staphylococcus aureus [19] = assay: In vitro antimicrobial activity against aerobic bacteria Staphylococcus aureus 513E; format: functional
Staphylococcus aureus [20] = assay: In vitro antimicrobial activity against aerobic bacteria Staphylococcus aureus V140,; format: functional
Staphylococcus aureus [21] = assay: In vitro antimicrobial activity against aerobic bacteria Staphylococcus aureus V41; format: functional
Staphylococcus aureus [22] = assay: In vitro antimicrobial activity against aerobic bacteria Staphylococcus aureus X400; format: functional
Streptococcus pyogenes [23] = assay: Effective dose against Streptococcus pyogenes C203 when administered orally; format: functional; conditions: po
Outline: (§1)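 Mouse protection test: infected mice were dosed twice, at 1 and 5 h postinfection, either subcutaneously or orally. […] The result is expressed as ED50 in mg/kg × 2.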

Streptococcus pyogenes [24] = assay: Effective dose against Streptococcus pyogenes C203 when administered sc; format: functional; outline: as §1
Streptococcus pneumoniae [25] = assay: In vitro antimicrobial activity against aerobic bacteria Streptococcus pneumoniae B1-438; format: functional, streptococcus pneum
Streptococcus pyogenes [26] = assay: In vivo effective dose against experimental infections in rodent caused by Streptococcus pyogenes C203 when administered sc; format: functional
Streptococcus sanguinis = assay: In vitro antimicrobial activity against aerobic bacteria Streptococcus sanguis MX132; format: functional
Streptococcus pneumoniae [27] = assay: In vitro antimicrobial activity against Streptococcus pneumoniae; format: functional
[28] = test system: Staphylococcus epidermidis; assay: In vitro antimicrobial activity against Staphylococcus epidermidis EPI1; format: functional
[29] = test system: Staphylococcus epidermidis; assay: In vitro antimicrobial activity against aerobic bacteria Streptococcus epi 222; format: functional
Enterococcus faecium = assay: In vitro antimicrobial activity against Streptococcus faecium X66; format: functional, streptococcus fae-cium
Streptococcus pyogenes [30] = assay: In vitro antimicrobial activity against Streptococcus pyogenes C203; format: functional
Streptococcus viridans = assay: In vitro antimicrobial activity against aerobic bacteria Streptococcus viridans 9943; format: functional
Streptococcus [31] = assay: In vitro antimicrobial activity against aerobic bacteria Streptococcus B 5; format: functional
Staphylococcus aureus [32] = assay: In vitro antimicrobial activity against aerobic bacteria Staphylococcus aureus V135; format: functional
Haemophilus influenzae [33] = assay: In vitro antimicrobial activity against aerobic bacteria Haemophilus influenzae 465; format: functional
[34] = test system: Prevotella melaninogenica; assay: In vitro antimicrobial activity against anaerobic bacteria bacteroides melaninogenicus 2736; format: functional
[35] = test system: Fusobacterium necrophorum; assay: In vitro antimicrobial activity against anaerobic bacteria usobacterium necrophorum 6054A; format: functional
Collinsella aerofaciens [36] = assay: In vitro antimicrobial activity against anaerobic bacteria eubacterium aerofaciens 1235; format: functional
Streptococcus [37] = assay: In vitro antimicrobial activity against aerobic bacteria Streptococcus D 2041; format: functional
[38] = test system: Peptostreptococcus anaerobius; assay: In vitro antimicrobial activity against anaerobic bacteria eubacterium peptostreptococcus anaerobius 1428,; format: functional
Streptococcus pyogenes [39] = assay: Antimicrobial activity against Streptococcus pyogenes C203; format: functional
Streptococcus pyogenes [40] = assay: In vivo effective dose against experimental infections in rodent caused by Streptococcus pyogenes C203 when administered orally; format: functional; conditions: po
Collinsella aerofaciens [41] = assay: In vitro antimicrobial activity against anaerobic bacteria aerofaciens 1235; format: functional
[42] = test system: Peptostreptococcus anaerobius; assay: In vitro antimicrobial activity against anaerobic bacteria peptostreptococcus anaerobius 1428,; format: functional

## CC[C@H]1OC(=O)C[C@@H](O)[C@H](C)[C@@H](O[C@@H]2O[C@H](C)[C@@H](O)[C@H](N(C)C)[C@H]2O)[C@@H](CC=O)C[C@@H](C)C(=O)/C=C/C(C)=C/[C@@H]1CO
Bacteroides fragilis [1]
  MIC: 32 µg/mL (≈ 53.5 µM)
Bacteroides fragilis [2]
  MIC: 64 µg/mL (≈ 107 µM)
Bacteroides fragilis [3]
  MIC: 32 µg/mL (≈ 53.5 µM)
Eikenella corrodens
  MIC: 32 µg/mL (≈ 53.5 µM)
Phocaeicola vulgatus
  MIC: 32 µg/mL (≈ 53.5 µM)
[4]
  MIC: 8 µg/mL (≈ 13.4 µM)
[5]
  MIC: 128 µg/mL (≈ 214 µM)
Clostridioides difficile
  MIC: 4 µg/mL (≈ 6.69 µM)
Clostridium perfringens
  MIC: < 0.5 µg/mL
Clostridium septicum
  MIC: 4 µg/mL (≈ 6.69 µM)
Chlamydia trachomatis
  MIC: 0.5 µg/mL (≈ 0.836 µM)
Fusobacterium
  MIC: < 0.005 µg/mL
Haemophilus influenzae [6]
  MIC: 2 µg/mL (≈ 3.35 µM)
Haemophilus influenzae [7]
  MIC: 2 µg/mL (≈ 3.35 µM)
Haemophilus influenzae [8]
  MIC: 2 µg/mL (≈ 3.35 µM)
[9]
  MIC: 4 µg/mL (≈ 6.69 µM)
[10]
  MIC: 1 µg/mL (≈ 1.67 µM)
[11]
  MIC: 2 µg/mL (≈ 3.35 µM)
Anaerococcus prevotii
  MIC: 16 µg/mL (≈ 26.8 µM)
Cutibacterium acnes
  MIC: 8 µg/mL (≈ 13.4 µM)
Streptococcus [12]
  MIC: 0.5 µg/mL (≈ 0.836 µM)
Streptococcus [13]
  MIC: 0.5 µg/mL (≈ 0.836 µM)
Streptococcus [14]
  MIC: 0.5 µg/mL (≈ 0.836 µM)
Streptococcus [15]
  MIC: 1 µg/mL (≈ 1.67 µM)
Streptococcus [16]
  MIC: 0.25 µg/mL (≈ 0.418 µM)
[17]
  MIC: > 128 µg/mL
Staphylococcus aureus [18]
  MIC: 1 µg/mL (≈ 1.67 µM)
Staphylococcus aureus [19]
  MIC: 1 µg/mL (≈ 1.67 µM)
Staphylococcus aureus [20]
  MIC: 1 µg/mL (≈ 1.67 µM)
Staphylococcus aureus [21]
  MIC: 2 µg/mL (≈ 3.35 µM)
Staphylococcus aureus [22]
  MIC: 2 µg/mL (≈ 3.35 µM)
Streptococcus pyogenes [23]
  ED50: 3.3 mg/kg
Streptococcus pyogenes [24]
  ED50: 97 mg/kg
Streptococcus pneumoniae [25]
  MIC: > 128 µg/mL
Streptococcus pyogenes [26]
  ED50: 3.9 mg/kg
Streptococcus sanguinis
  MIC: 0.25 µg/mL (≈ 0.418 µM)
Streptococcus pneumoniae [27]
  MIC: 0.25 µg/mL (≈ 0.418 µM)
[28]
  MIC: 1 µg/mL (≈ 1.67 µM)
[29]
  MIC: 0.25 µg/mL (≈ 0.418 µM)
Enterococcus faecium
  MIC: 1 µg/mL (≈ 1.67 µM)
Streptococcus pyogenes [30]
  MIC: 0.25 µg/mL (≈ 0.418 µM)
Streptococcus viridans
  MIC: > 128 µg/mL
Streptococcus [31]
  MIC: 1 µg/mL (≈ 1.67 µM)
Staphylococcus aureus [32]
  MIC: 1 µg/mL (≈ 1.67 µM)
Haemophilus influenzae [33]
  MIC: 4 µg/mL (≈ 6.69 µM)
[34]
  MIC: 8 µg/mL (≈ 13.4 µM)
[35]
  MIC: < 0.5 µg/mL
Collinsella aerofaciens [36]
  MIC: < 0.5 µg/mL
Streptococcus [37]
  MIC: 0.5 µg/mL (≈ 0.836 µM)
[38]
  MIC: 32 µg/mL (≈ 53.5 µM)
Streptococcus pyogenes [39]
  MIC: 0.25 µg/mL (≈ 0.418 µM)
Streptococcus pyogenes [40]
  ED50: 102 mg/kg

## CC[C@H]1OC(=O)C[C@@H](O)[C@H](C)[C@@H](O[C@@H]2O[C@H](C)[C@@H](O[C@H]3C[C@@](C)(O)[C@@H](O)[C@H](C)O3)[C@H](N(C)C)[C@H]2O)[C@@H](CCO)C[C@@H](C)C(=O)/C=C/C(C)=C/[C@@H]1CO[C@@H]1O[C@H](C)[C@@H](O)[C@@H](OC)[C@H]1OC [RELOMYCIN]
Bacteroides fragilis [1]
  MIC: 4 µg/mL (≈ 4.36 µM)
Bacteroides fragilis [2]
  MIC: > 8 µg/mL
Bacteroides fragilis [3]
  MIC: 8 µg/mL (≈ 8.71 µM)
Eikenella corrodens
  MIC: > 8 µg/mL
Phocaeicola vulgatus
  MIC: > 8 µg/mL
[4]
  MIC: 4 µg/mL (≈ 4.36 µM)
[5]
  MIC: 4 µg/mL (≈ 4.36 µM)
Clostridioides difficile
  MIC: 1 µg/mL (≈ 1.09 µM)
Clostridium perfringens
  MIC: > 8 µg/mL
Clostridium septicum
  MIC: 8 µg/mL (≈ 8.71 µM)
Chlamydia trachomatis
  MIC: > 1 µg/mL
Collinsella aerofaciens [41]
  MIC: 1 µg/mL (≈ 1.09 µM)
Fusobacterium
  MIC: 4 µg/mL (≈ 4.36 µM)
Haemophilus influenzae [8]
  MIC: > 128 µg/mL
[10]
  MIC: > 8 µg/mL
[11]
  MIC: 1 µg/mL (≈ 1.09 µM)
Anaerococcus prevotii
  MIC: > 8 µg/mL
Cutibacterium acnes
  MIC: 8 µg/mL (≈ 8.71 µM)
Staphylococcus aureus [18]
  MIC: 4 µg/mL (≈ 4.36 µM)
Streptococcus pyogenes [26]
  ED50: 15.4 mg/kg
Streptococcus pneumoniae [27]
  MIC: 32 µg/mL (≈ 34.9 µM)
[28]
  MIC: 4 µg/mL (≈ 4.36 µM)
Enterococcus faecium
  MIC: 64 µg/mL (≈ 69.7 µM)
Streptococcus pyogenes [30]
  MIC: 2 µg/mL (≈ 2.18 µM)
[42]
  MIC: > 8 µg/mL
[34]
  MIC: 8 µg/mL (≈ 8.71 µM)
[35]
  MIC: 1 µg/mL (≈ 1.09 µM)
Streptococcus pyogenes [40]
  ED50: > 100 mg/kg
